KCNK9 inh-1: blocks the human KCNK9 two-pore domain potassium channel; AID 488922; 310,000 compounds, 1.2% hits; B-score at 10 µM; HEK293 KCNK9, FluxOR thallium flux fluorescence; active compounds read low;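 active = ratio B-score over 3 SD below the library mean, with starting fluorescence within 5 SD of its mean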;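 note: negative B-score means less thallium flux so channel inhibition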
KCNQ1 pot: potentiates or activates the human KCNQ1 potassium channel | B-score at 10 µM | P51787 | CHO-K1 KCNQ1, thallium flux FluxOR fluorescence; active compounds read high | AID 2648 | 310,000 compounds, 0.35% hits;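 active = fluorescence ratio B-score, a plate-corrected score, at least three library SD, with initial intensity B-score within 5 SD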
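assay system = KCNQ1-transfected CHO-K1 cells | medium = assay buffer with matched DMSO | probe or stimulus = depolarizing K+/Tl+ stimulus, K2SO4 and Tl2SO4 each 12.5 mM in 5x stock | dosing = single dose | incubation = dye 90 min, compound 20 min, room temperature | detection = kinetic FluxOR fluorescence, 10 s baseline plus 110 s post-stimulus | evaluation = ratio B score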
KCNK3 inh: human KCNK3 channel inhibition, primary screen | CHO-KCNK3 thallium flux, FluxOR fluorescence; active compounds read low | B-score at 10 µM | 340,000 compounds, 0.84% hits | AID 602410;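 active = B-score under library mean minus 4 SD, starting fluorescence ratio at most library mean plus 5 SD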;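 note: more negative B-score means stronger inhibition of thallium flux through KCNK3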
KCNQ1 block: human KCNQ1 channel inhibition | 310,000 compounds, 1.3% hits | CHO-K1 KCNQ1, FluxOR thallium flux fluorescence; active compounds read high | P51787 | B-score at 10 µM;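 active = compounds whose thallium flux B-score, printed positive for inhibition, exceeds three library SD while starting fluorescence stays within three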;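 note: channel opened by potassium depolarization with thallium stimulus after 20 min compound exposure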
Kir21 block: inhibitors of mouse Kir2.1 inward-rectifier potassium channel. 310,000 compounds, 0.85% hits. B-score at 10 µM. P35561. HEK293-Kir2.1, FluxOR thallium flux fluorescence; active compounds read low;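 active = fluorescence ratio B-score at or below minus 3 SD of library scores, with starting-brightness B-score within 2 SD, cut at about -4.2 in these data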;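 note: channel flux triggered by added potassium and thallium sulfate stimulus; B-score of peak minus minimum fluorescence over baseline after thallium stimulus; more negative B-score means stronger Kir2.1 block with less thallium influx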
Target sequence (P35561 whole entry, looked up): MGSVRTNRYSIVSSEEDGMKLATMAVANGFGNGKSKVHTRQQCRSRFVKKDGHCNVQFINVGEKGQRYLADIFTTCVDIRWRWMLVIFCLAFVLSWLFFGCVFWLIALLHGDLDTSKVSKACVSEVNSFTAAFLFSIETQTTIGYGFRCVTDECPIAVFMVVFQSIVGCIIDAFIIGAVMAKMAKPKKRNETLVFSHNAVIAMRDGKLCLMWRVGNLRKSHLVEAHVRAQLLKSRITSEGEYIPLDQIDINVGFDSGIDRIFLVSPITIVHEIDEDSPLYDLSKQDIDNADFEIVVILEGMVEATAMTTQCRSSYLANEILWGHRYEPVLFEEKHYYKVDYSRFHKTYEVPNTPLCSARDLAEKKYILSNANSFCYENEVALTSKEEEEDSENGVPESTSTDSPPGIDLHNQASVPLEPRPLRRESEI
hERG rescue: shields human hERG channel from block by proarrhythmic agents | CHO-hERG, FluxOR thallium flux, dofetilide IC70 present | AID 1511 | 310,000 compounds, 0.51% hits | activation (rescue from dofetilide block), less the hit threshold, % at 10 µM | Q12809;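 active = activation above the mean of controls blocked by dofetilide plus 5 SD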;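 note: thallium influx through hERG after potassium depolarization seen as dye fluorescence rise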
hERG ctr: hERG (human) inhibition as Kir2.1 counter-screen. shares compounds with Kir21 block. hERG-expressing cells, thallium flux. inhibition, % at 10 µM. 320 compounds, 20% hits;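 note: host cells are CHO cells stably expressing hERG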
KCNK9 inh-2: selectivity of Kir2.1 inhibitors: effect on human KCNK9; shares compounds with Kir21 block; KCNK9-expressing cells, ion flux inhibition; 320 compounds, 5% hits; inhibition, % at 10 µM
Kir21 ephys inh: mouse Kir2.1 inward rectifier channel inhibition; 320 compounds, 71% hits; Kir2.1 cells, automated patch-clamp current inhibition; inhibition, % at 25 µM; shares compounds with Kir21 block; AID 463252
Hits are given with their value; i = inactive; nt = no result given. Sampled rows, rich in hits. Any-hit rate of the full collection: about 3.8%. Unless noted, the rule behind the calls is not given here.

SMILES	KCNK9 inh-1	KCNQ1 pot	KCNK3 inh	KCNQ1 block	Kir21 block	hERG rescue	others
COc1ccc(OCC(=O)NNC(=O)C(=O)Nc2cc(OC)ccc2OC)cc1	i	i	i	i	i	14.7
COc1ccc(OC)c(/C=C/C(=O)NCCc2nc3ccccc3[nH]2)c1	i	i	i	7	i	i
CCOc1ccc(CN2CCC(Cc3ccccc3)CC2)cc1	i	i	i	i	-5.79	i	hERG ctr=68.0%;KCNK9 inh-2=i;Kir21 ephys inh=49.3%
Cc1oc2c(cc(NS(=O)(=O)c3ccc4c5c(cccc35)C(=O)N4)c3ccccc32)c1C(=O)OC(C)C	-7.6	i	i	i	i	i
Cc1nc(CS(=O)(=O)c2ccc(Cl)cc2)cc(Sc2ccc(Cl)cc2)n1	-6.6	i	i	i	-4.8	i
O=[N+]([O-])c1ccccc1OCCCOc1cccc2cccnc12	i	i	i	i	i	i
COc1ccc(C(=O)CN2Cc3ccccc3C2=N)cc1	i	i	i	i	-10.7	i	hERG ctr=65.0%;KCNK9 inh-2=i;Kir21 ephys inh=i
Cc1cc2nc(N)sc2cc1[N+](=O)[O-]	i	i	i	i	i	5.0
CN(C)c1ccc(C(=O)c2ccc(O)cc2O)cc1	i	i	i	i	i	i	hERG ctr=i;KCNK9 inh-2=i;Kir21 ephys inh=i
COc1cc(/C=N/NS(=O)(=O)c2ccc(C)c([N+](=O)[O-])c2)cc([N+](=O)[O-])c1O	i	i	i	6	i	i
CC[C@H](C)/C=C(C)/C=C/C(=O)Cc1cc(O)c(C)c(O)c1C=O	i	i	-10	11	i	i
Cc1ccc(CN2C(=O)C(Cc3ccccc3)Nc3ncnc(N4CCN(c5ccccc5)CC4)c32)cc1 (stereo not given)	i	i	i	i	i	i
CCOCc1cn(CC(=O)c2ccc([N+](=O)[O-])cc2)c(C)nc1=N	i	i	i	i	i	i	hERG ctr=i;KCNK9 inh-2=i;Kir21 ephys inh=i
COc1ccc(CN2CCC(C(=O)c3ccc(F)cc3)CC2)cc1	i	i	i	i	-7.96	i	hERG ctr=58.0%;KCNK9 inh-2=i;Kir21 ephys inh=63.1%
Cc1ccc2nc(SCC(=O)N3CCC(Cc4ccccc4)CC3)nc(=O)n2c1	i	i	i	i	i	i
CCOC(=O)c1cc2sccc2n1CC(=O)O	i	i	i	i	i	i
COC(=O)c1ccc(COC(=O)c2cccn2C)o1	i	i	i	i	i	i
Cc1cccc(C)c1NC(=O)C(NC=O)c1ccc(Cl)cc1 (stereo not given)	i	i	i	i	i	i
CCOc1cc(C)c(Cl)cc1S(=O)(=O)NCc1ccco1	i	i	i	i	-7.97	i	hERG ctr=i;KCNK9 inh-2=i;Kir21 ephys inh=31.2%
CCc1nc(N2CCCC(C)C2)c2oc3ccccc3c2n1 (stereo not given)	-7.4	i	i	i	i	i
Cc1ccccc1OCCSc1nnc(C)n1-c1ccccc1	i	i	i	i	-6.66	i	hERG ctr=i;KCNK9 inh-2=i;Kir21 ephys inh=53.8%
CCc1nc(C)cn1S(=O)(=O)c1cc(Br)ccc1OC	i	i	i	i	-8.91	i	hERG ctr=i;KCNK9 inh-2=i;Kir21 ephys inh=64.2%
Cc1ccnc2nc(C(=O)OCC(=O)NC3CCCC(C)C3C)nn12 (stereo not given)	nt	nt	i	nt	nt	nt
NS(=O)(=O)c1ccc(CCNCc2cc(Br)ccc2OCc2ccccc2F)cc1	i	i	i	i	-6.33	i	hERG ctr=i;KCNK9 inh-2=46.0%;Kir21 ephys inh=12.3%
CCOC(=O)CSc1nc(C)cc(C)c1C(N)=O	i	i	i	i	i	i
SMILES	KCNK9 inh-1	KCNQ1 pot	KCNK3 inh	KCNQ1 block	Kir21 block	hERG rescue	others
CN1C(=O)NC(c2ccccc2[N+](=O)[O-])C2=C1CCCC2=O (stereo not given)	i	i	i	6	i	i
COc1ccc(Cl)cc1S(=O)(=O)N1CCCC(C(=O)NCc2ccncc2)C1 (stereo not given)	i	i	i	i	i	i
CCOC(=O)c1ccc(N=Cc2cnc(N)nc2N)cc1	nt	nt	i	nt	nt	nt
Cc1cccn2c(=O)c3cc(S(=O)(=O)c4ccc(Br)cc4)c(=N)n(C4CCCC4)c3nc12	i	i	i	i	i	i	hERG ctr=i;KCNK9 inh-2=i;Kir21 ephys inh=i
COc1ccc(CCNC2CCc3ccccc3C2)cc1 (stereo not given)	i	i	i	i	-8.58	i	hERG ctr=i;KCNK9 inh-2=i;Kir21 ephys inh=36.7%
O=C(NCCN1CCOCC1)Nc1ccc(F)cc1	i	i	i	i	i	i
Cc1nnc(Sc2cc(NCCO)c([N+](=O)[O-])c3nonc23)s1	i	i	i	8	i	i
COc1ccc(-c2nn(C)c3sc(C(=O)NCc4ccco4)cc23)cc1OC	i	i	i	i	i	i
CSc1nc(Nc2ccc(Cl)cc2)c(C#N)c(=O)[nH]1	i	i	i	i	i	i
CCC(C)(C(=O)NC1CCCCC1)N(C(=O)CNC(=O)c1ccccc1)c1c(C)n(C)n(-c2ccccc2)c1=O (stereo not given)	i	i	i	i	i	i
COc1cccc(N2C(=O)CC(NNc3nc4ccccc4s3)C2=O)c1 (stereo not given)	i	i	i	i	i	i
COc1cc(OC)c(OC)cc1CNc1cc(C)ccc1OC	i	i	i	i	-5.83	i	hERG ctr=i;KCNK9 inh-2=i;Kir21 ephys inh=28.7%
Cc1ccc(-n2c(=O)c3ccccc3n(CC(=O)C(C)(C)C)c2=O)cc1	i	i	i	i	i	i
CC(C)(C)OC(=O)CC1(C#N)c2ccccc2C(Br)=CN1C(=O)c1ccccc1 (stereo not given)	-7.4	i	i	i	i	i
CCCCS(=O)(=O)/C=C\C=C/S(=O)(=O)CCCC	i	14	i	i	i	i
Nc1nc(C2CC2)c(Sc2sc(N)nc2C2CC2)s1	i	i	i	i	-8.2	i	hERG ctr=i;KCNK9 inh-2=i;Kir21 ephys inh=6.1%
O=C(/C=C/c1ccccc1Cl)OCC(=O)N1CCCC1	nt	nt	i	nt	nt	nt
Cc1oc2c(cc(NS(=O)(=O)c3ccc(F)cc3)c3ccccc32)c1C(=O)O	i	i	i	i	i	i
COc1ccccc1CN1C[C@@H]2C[C@@H](C3=Cc4cc(Cl)ccc4OC3)N3CCC[C@@]23C1=O	i	i	i	i	i	i
CC(C)OC(=O)/C(=C\c1ccc2c(c1)c1ccccc1n2C)NC(=O)c1ccccc1	-7.9	i	i	i	i	i
S=C(NCCc1ccccc1)NC1CCCCCC1	i	i	i	i	i	i
CCc1ccc2[nH]c(=O)c(CN(CCCN3CCOCC3)C(=O)Nc3cccc(Cl)c3)cc2c1	i	i	i	6	i	i
NC1=C([N+](=O)[O-])C(c2ccc3c(c2)OCO3)C2=C(CCCC2=O)O1 (stereo not given)	i	i	i	i	i	i
O=C(NCCc1ccc(Cl)cc1)C1(c2ccccc2)CC1	i	i	i	i	-9.5	i	hERG ctr=i;KCNK9 inh-2=i;Kir21 ephys inh=44.3%
COc1ccc(-c2nc(SCc3ccccc3)n(S(C)(=O)=O)n2)cc1	i	i	i	i	i	i
Cc1ccc(C(CCNC(C)c2cccs2)c2ccco2)cc1 (stereo not given)	i	i	i	i	-8.39	i	hERG ctr=62.0%;KCNK9 inh-2=i;Kir21 ephys inh=i

Source: PubChem
